How the values were obtained:
CYP7A1 mRNA = assay: Expression of CYP7A1 mRNA; assay type: cell-based; conditions: HepG2 cells, 50 μM, 6 h, DMEM with 10% FCS; fold of control (0.1% DMSO)
Outline: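 HepG2 cells were grown in DMEM with 10% FBS, 1% glutamine, penicillin/streptomycin and amphotericin B. They were then exposed in the same medium to test compound or positive control at 50 μM (DMSO 0.1% final) for 6 h. Total RNA (900 ng) was reverse-transcribed with oligo d(T)16 primers. SYBR Green qPCR measured CYP7A1, normalised to β2-microglobulin.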

full length murine FXR = target: T1, full length murine FXR (Mus musculus, UniProt Q60641); assay: FXR reporter gene; assay type: cell-based; conditions: HEK293 cells, increasing concentrations (0–100 μM)
T1 sequence (Q60641 1-488): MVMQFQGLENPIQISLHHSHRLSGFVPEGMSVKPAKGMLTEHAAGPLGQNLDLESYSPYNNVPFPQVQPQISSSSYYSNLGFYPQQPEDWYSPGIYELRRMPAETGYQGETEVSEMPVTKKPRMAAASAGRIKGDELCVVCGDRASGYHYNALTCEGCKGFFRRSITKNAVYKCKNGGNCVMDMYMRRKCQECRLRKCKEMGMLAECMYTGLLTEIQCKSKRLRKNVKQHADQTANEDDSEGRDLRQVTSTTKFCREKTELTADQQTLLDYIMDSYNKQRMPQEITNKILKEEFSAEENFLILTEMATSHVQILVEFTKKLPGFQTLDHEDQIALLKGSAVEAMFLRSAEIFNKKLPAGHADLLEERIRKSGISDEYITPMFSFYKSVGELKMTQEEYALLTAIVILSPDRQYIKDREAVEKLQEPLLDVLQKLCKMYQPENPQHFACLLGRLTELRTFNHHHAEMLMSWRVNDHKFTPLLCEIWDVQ
T1 sequence (P28700 1-467 partner): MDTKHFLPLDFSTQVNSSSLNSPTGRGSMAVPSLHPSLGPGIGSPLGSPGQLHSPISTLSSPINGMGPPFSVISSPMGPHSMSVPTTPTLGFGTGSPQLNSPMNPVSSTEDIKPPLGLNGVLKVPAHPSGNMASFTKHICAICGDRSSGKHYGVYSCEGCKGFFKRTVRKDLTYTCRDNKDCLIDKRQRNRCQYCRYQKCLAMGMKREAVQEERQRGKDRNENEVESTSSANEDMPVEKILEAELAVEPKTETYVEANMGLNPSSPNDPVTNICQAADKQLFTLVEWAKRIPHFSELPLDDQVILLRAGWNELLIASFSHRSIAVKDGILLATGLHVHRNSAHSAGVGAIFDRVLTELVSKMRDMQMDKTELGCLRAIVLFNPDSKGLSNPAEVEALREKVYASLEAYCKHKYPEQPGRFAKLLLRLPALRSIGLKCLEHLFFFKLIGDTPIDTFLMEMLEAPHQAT

levels of CYP7A1 mRNA (CYP7A1 mRNA)	FXR agonism in reporter assay (result in words) (full length murine FXR)	SMILES
significantly decreased	dose–dependent FXR-agonism	COc1ccc(N2CCN(C[C@H](O)COc3cc4c(c5c3CCCC5)CCCC4)CC2)cc1 [Compound 19]
significantly decreased	dose–dependent FXR-agonism	CCCCc1ccc([C@@H](CC(=O)c2ccccc2)c2ccccc2)cc1 [Compound 20]
